# pIC50: −log10 of the molar value. Calls of active or inactive are those of the source. No cut-off for these calls is given here.
# Columns and labels:
# [1] = target: T1, Glucocorticoid receptor (Homo sapiens) (UniProt P04150); test: Antagonist activity at human glucocorticoid receptor expressed in CHO-K1 cells harboring firefly luciferase gene assessed as inhibition of glucocorticoid receptor activity at 0.01 to 10000 nM after 20 hrs by One-Glo luciferase reporter gene assay relative to mifepristone; type: cell-based; parameters: scale not given: the % may be the effect or the level left
# T1 sequence (whole entry): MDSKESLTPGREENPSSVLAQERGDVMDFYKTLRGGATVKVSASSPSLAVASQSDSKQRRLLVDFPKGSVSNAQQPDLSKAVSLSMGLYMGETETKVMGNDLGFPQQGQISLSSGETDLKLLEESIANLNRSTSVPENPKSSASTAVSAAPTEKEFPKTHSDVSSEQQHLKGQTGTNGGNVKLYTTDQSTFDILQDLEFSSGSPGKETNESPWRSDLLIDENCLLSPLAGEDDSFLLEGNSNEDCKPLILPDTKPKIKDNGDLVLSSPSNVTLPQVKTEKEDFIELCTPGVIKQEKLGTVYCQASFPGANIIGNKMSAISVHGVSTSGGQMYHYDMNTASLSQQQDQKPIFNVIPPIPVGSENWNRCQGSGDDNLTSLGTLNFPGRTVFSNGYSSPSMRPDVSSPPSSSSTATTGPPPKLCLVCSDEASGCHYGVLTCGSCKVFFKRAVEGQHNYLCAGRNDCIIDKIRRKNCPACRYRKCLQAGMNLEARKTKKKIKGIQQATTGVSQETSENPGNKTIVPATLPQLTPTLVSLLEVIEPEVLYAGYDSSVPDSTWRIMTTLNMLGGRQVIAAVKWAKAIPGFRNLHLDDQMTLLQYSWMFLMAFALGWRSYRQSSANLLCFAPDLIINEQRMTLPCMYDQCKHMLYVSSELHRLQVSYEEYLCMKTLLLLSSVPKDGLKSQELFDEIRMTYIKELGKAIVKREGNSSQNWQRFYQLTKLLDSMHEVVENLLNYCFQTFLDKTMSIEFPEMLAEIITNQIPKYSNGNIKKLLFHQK
# How it was run: (§1)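 Cell-based luciferase reporter assays for GR, AR and PR, run in agonist and antagonist modes. Potency and Emax are averages of at least two determinations, reported with SD.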
# [2] = AUC in mini-pig at 5 mg/kg, po; type: ADME, organism-based, Sus scrofa domesticus; conditions: in vivo
# [3] = Oral bioavailability in dog at 5 mg/kg; type: ADME, organism-based, Canis lupus familiaris; conditions: in vivo
# Mus musculus [4] = test: (§2) In vivo antagonist activity at glucocorticoid receptor in tumor of human HCC1806 cells xenografted in hsd:athymic Nude-Foxn1nu mouse assessed as reduction in cortisol-stimulated FKBP5 mRNA expression at 150 mg/kg, po administered as single dose via gavage and measured at 3 hrs post cortisol addition by qRT-PCR analysis (reference value: 2.3 to 4); type: functional
# How it was run: (§3)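 HCC1806 TNBC xenograft tumors in mice. Cortisol 5 mg/kg given orally as a bolus to activate GR. The compound was given as a single oral gavage dose of 150 mg/kg, with vehicle controls. Tumors were collected 3 and 6 h after cortisol, and FKBP5 mRNA was measured by RT-qPCR relative to vehicle. n = 3 mice/group. One-way ANOVA with Dunnett's test versus vehicle.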
# Mus musculus [5] = test: Unbound plasma concentration in hsd:athymic Nude-Foxn1nu mouse xenografted with human HCC1806 cells at 150 mg/kg, po administered as single dose via gavage and measured after 1 to 6 hrs […]; type: ADME, organism-based; conditions: in vivo
# How it was run: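 Mice bearing HCC1806 xenografts received a bolus oral dose of cortisol at 5 mg/kg to activate GR, plus a single oral gavage dose of the test agent at 150 mg/kg. An unbound plasma concentration-time profile was taken up to 6 h, with n = 3 mice per group.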
# [6] = Volume of distribution at steady state in dog at 0.5 mg/kg, iv; type: ADME, organism-based, Canis lupus familiaris; conditions: in vivo, read-out: Vdss
# [7] = Solubility of compound in PBS at pH 7.4; type: physicochemical
# [8] = Toxicity in female rat assessed as effect on ovarian weight at 250 mg/kg/day, po administered once daily via gavage for 14 days; type: organism-based; conditions: in vivo, 336 h
# [9] = target: T2, Progesterone receptor (Homo sapiens) (UniProt P06401); test: Agonist activity at human progesterone receptor expressed in CHO-K1 cells harboring firefly luciferase gene after 20 hrs by One-Glo luciferase reporter gene assay; type: cell-based; how it was run: as §1
# T2 sequence (whole entry): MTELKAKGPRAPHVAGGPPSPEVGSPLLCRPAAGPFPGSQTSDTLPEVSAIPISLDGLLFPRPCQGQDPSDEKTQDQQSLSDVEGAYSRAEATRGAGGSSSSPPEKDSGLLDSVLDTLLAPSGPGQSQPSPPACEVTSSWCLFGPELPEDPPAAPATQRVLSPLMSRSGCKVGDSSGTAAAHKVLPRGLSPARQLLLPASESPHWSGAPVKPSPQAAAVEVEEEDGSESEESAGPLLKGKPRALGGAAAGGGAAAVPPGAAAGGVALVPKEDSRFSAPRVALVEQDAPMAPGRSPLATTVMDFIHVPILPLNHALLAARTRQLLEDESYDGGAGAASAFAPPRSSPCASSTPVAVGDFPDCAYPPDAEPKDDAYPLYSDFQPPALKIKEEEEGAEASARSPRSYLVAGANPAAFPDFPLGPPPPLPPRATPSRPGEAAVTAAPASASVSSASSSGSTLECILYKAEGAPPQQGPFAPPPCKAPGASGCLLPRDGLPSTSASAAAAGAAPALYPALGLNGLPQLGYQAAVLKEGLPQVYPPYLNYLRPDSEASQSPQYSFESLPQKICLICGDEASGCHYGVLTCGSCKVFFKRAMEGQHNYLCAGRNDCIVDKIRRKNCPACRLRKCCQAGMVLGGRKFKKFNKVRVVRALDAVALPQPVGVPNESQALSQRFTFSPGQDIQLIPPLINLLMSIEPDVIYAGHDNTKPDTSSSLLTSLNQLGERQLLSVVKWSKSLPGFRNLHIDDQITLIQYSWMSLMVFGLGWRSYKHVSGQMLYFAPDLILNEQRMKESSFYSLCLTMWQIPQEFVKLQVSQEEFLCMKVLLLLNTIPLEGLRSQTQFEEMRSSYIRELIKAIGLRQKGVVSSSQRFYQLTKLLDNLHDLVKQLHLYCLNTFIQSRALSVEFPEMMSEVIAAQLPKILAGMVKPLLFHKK
# [10] = Cmax in dog at 5 mg/kg, po; type: ADME, organism-based, Canis lupus familiaris; parameters: dose 5 mg/kg, route oral; conditions: in vivo
# Glucocorticoid receptor = target: T3, Glucocorticoid receptor (Homo sapiens, UniProt P04150); test: Displacement of fluormone tracer from full length human recombinant glucocorticoid receptor expressed in baculovirus expression system incubated for 2 hrs by competitive fluorescence polarization binding assay
# T3 sequence (P04150 whole entry): T1 sequence (whole entry)
# [11] = Cmax in mini-pig at 5 mg/kg, po; type: ADME, organism-based, Sus scrofa domesticus; parameters: dose 5 mg/kg, route oral; conditions: in vivo
# [12] = Volume of distribution at steady state in rat at 0.5 mg/kg, iv; type: ADME, organism-based; conditions: in vivo, read-out: Vdss
# How it was run: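 Rat PK study. The iv dose of 0.5 mg/kg was given in 10% DMSO, 70% PEG 400 and 20% water. The oral dose of 5 mg/kg was given in 5% DMSO / 95% of 0.2% Tween 80 in 0.25% CMC, adjusted to pH 4 for one compound. Read-outs were CL, Vss, iv t1/2, F, Cmax and AUC.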
# Mus musculus [13] = test: as §2, with “at 6” for “at 3”; type: functional; how it was run: as §3
smiles,measurement,setting,value
CC#C[C@]1(O)CC[C@H]2[C@@H]3CCC4=CC(=O)CC[C@]4(C)[C@H]3[C@@H](c3ccc(N(C)C)cc3)C[C@@]21C,Activity,[1],100%
same,AUC,[2],2450 ng·h/mL
same,bioavailability,[3],67.6%
same,fold change (FC),Mus musculus [4],2.8
same,Cp(f),Mus musculus [5],400 nM
same,Vd,[6],8.32 L/kg
same,solubility,[7],20.6 µM
same,Activity,[8],Non-Toxic
same,agonist activity,[9],inactive
same,Cmax,[10],1260 ng/mL
same,pIC50,Glucocorticoid receptor,8.07
same,Cmax,[11],249 ng/mL
same,Vd,[12],4.7 L/kg
same,fold change (FC),Mus musculus [13],2.3
